Neddylation inh – inhibitors of human cullin neddylation; TR-FRET cullin neddylation, biochemical; AID 651699; inhibition, % at 25 µM; 360,000 tested, 0.58% active; P61081+Q13564; in the data active means inhibition above about 36%
ARFGAP1 inhibitor – rat ARFGAP1 inhibition. Q62848. Arfgap1-stimulated ARF1 GTP hydrolysis, GDP FP detection. inhibition, % at 16.5 µM. 360,000 tested, 0.26% active;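 active means inhibition above a per-plate limit, mean inhibition of low control wells plus 3 SD, cut at about 25% in these data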;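 further: 0% = DMSO wells with enzyme and 100% = wells lacking Arfgap1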
Target sequence (Q62848 1-136 limits assumed): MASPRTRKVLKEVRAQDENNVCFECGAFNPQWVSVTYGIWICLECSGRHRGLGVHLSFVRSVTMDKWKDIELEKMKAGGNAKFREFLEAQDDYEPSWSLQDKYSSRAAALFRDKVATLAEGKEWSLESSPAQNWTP
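material = rat Arfgap1 catalytic domain, aa 1-136 | also added = human ARF1(Δ1-17)-GTP substrate | compound dosing = one concentration, 16.5 µM, DMSO 1.26% | times = GTP hydrolysis reaction 2 h at 25 °C | measured by = FP, GDP Alexa 633 tracer displaced from anti-GDP antibody, 620/688 nm | evaluation = percent inhibition of Arfgap1-stimulated GTP hydrolysis | replication = single well per compound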
Cardio protect – protects H9c2 cardiomyocytes from peroxide injury; H2O2 injury protection, ATPLite, 2 h; protection from H2O2 cell death, % at 20 µM; 360,000 tested, 0.63% active; AID 588492;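 active means compounds giving at least 50% protection of heart cells from peroxide-induced death in the single-dose screen, raw or plate-pattern-corrected value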;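 further: 0% = DMSO wells with peroxide and 100% = DMSO wells without peroxide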
ASAP1 inh – blocks human ASAP1-stimulated Arf1 GTP hydrolysis | inhibition, % at 16.5 µM | GDP FP detection | 360,000 tested, 0.19% active | AID 624377 | Q9ULH1; in the data active means inhibition above about 25%;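 further: 0% = vehicle with enzyme and substrate and 100% = no enzyme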
* marks the source's active call; other numbers are inactive results. Rows were chosen to be rich in hits. Some 1.6% of all compounds tested hit in one or more screens of this group.

Screening O=C(Nc1ccc(Cc2ccncc2)cc1)c1cccc([N+](=O)[O-])c1 returned Neddylation inh -14, ARFGAP1 inhibitor -8, Cardio protect -6 and ASAP1 inh 8.
S=c1[nH]nc(-c2n[nH]c3c2CCC3)n1/N=C/C=C/c1ccco1 was read as Neddylation inh 55*, ARFGAP1 inhibitor 8, Cardio protect 2 and ASAP1 inh 0.
For CSc1nnc(NC(=O)c2cc3ccccc3oc2=O)s1 the results were Neddylation inh -31, ARFGAP1 inhibitor 8, Cardio protect 55* and ASAP1 inh -12.
`O=C(/C=C/c1cccc([N+](=O)[O-])c1)Nc1cccc(NC(=O)c2ccco2)c1` gave Neddylation inh -19, ARFGAP1 inhibitor 10, Cardio protect 34 and ASAP1 inh 14.
Screening O=C(N/N=C/c1cn(-c2ccccc2)nc1-c1cccnc1)c1ccc(F)cc1 returned Neddylation inh -11, ARFGAP1 inhibitor 7, Cardio protect 71* and ASAP1 inh 2.
Screening Nc1nc2c(C(=O)N3CCCC3)nnn2c2ccccc12 returned ARFGAP1 inhibitor 1 and ASAP1 inh 13.
Cc1[nH]n(-c2cccc3ccccc23)c(=O)c1/C=N/NC(=O)c1cccc([N+](=O)[O-])c1 was read as Neddylation inh -23, ARFGAP1 inhibitor 6, Cardio protect 56* and ASAP1 inh 8.
For O=C(NCc1ccccc1)[C@@H]1CCCN1C(=O)[C@H]1CCCN1C(=O)c1ccccc1 the results were ARFGAP1 inhibitor -11 and ASAP1 inh -2.
Screening O=C(/C(=N/N=C/c1ccc(O)c(O)c1O)c1ccccc1)c1ccccc1 returned Neddylation inh -26, ARFGAP1 inhibitor 12, Cardio protect 58* and ASAP1 inh 9.
`COCCOC(=O)C1=C(C)NC(C)=C(C(=O)OCCOC)C1/C=C/c1ccccc1OC` gave Neddylation inh 43*, ARFGAP1 inhibitor 3, Cardio protect 2 and ASAP1 inh -5.
Screening Oc1ccc(/C=N/N=C(c2ccccc2)c2ccccc2)c(O)c1O returned Neddylation inh -23, ARFGAP1 inhibitor 1, Cardio protect 85* and ASAP1 inh -7.
Screening CC(OC(=O)Cc1n[nH]c(=O)c2ccccc12)C(=O)Nc1ccc(F)cc1Cl (stereo not drawn) returned Neddylation inh 9, ARFGAP1 inhibitor 0, Cardio protect 69* and ASAP1 inh 1.
For COc1ccc(/C=N/NC(=O)c2cc(-c3ccccc3OC)nc3ccccc23)cc1COC(C)=O the results were Neddylation inh 39*, ARFGAP1 inhibitor 6, Cardio protect 16 and ASAP1 inh 5.
Screening COc1cc(/C=N/NC(=O)c2sc3nc(C)cc(C)c3c2N)ccc1O returned Neddylation inh 42*, ARFGAP1 inhibitor 11, Cardio protect 53* and ASAP1 inh -8.
For CC(C)[C@H](NS(=O)(=O)c1ccc(F)cc1F)C(=O)N1CCC[C@H]1C(=O)NCc1ccccc1 the results were ARFGAP1 inhibitor 8 and ASAP1 inh -1.
`CN(CC(=O)NCC1CCCO1)S(=O)(=O)c1ccc(Br)cc1` (stereo not drawn) gave Neddylation inh -10, ARFGAP1 inhibitor 5, Cardio protect 1 and ASAP1 inh -6.
Cc1[nH][nH]c(=O)c1C(c1ccc(-c2ccc(F)cc2)o1)c1c(C)[nH][nH]c1=O was read as Neddylation inh -10, ARFGAP1 inhibitor 17, Cardio protect -1 and ASAP1 inh -1.
`Cc1cccc(OCCCC(=O)NNC(=O)c2ccccn2)c1` gave Neddylation inh -14, ARFGAP1 inhibitor 2, Cardio protect 50* and ASAP1 inh -3.
C[C@H](O)[C@@H]1C(=O)N2CCc3c([nH]c4cccc(-c5ccccc5)c34)[C@@H]2C[C@@H]1N(C)C(=O)NC1CCCCC1 was read as ARFGAP1 inhibitor -11 and ASAP1 inh 4.
Cc1ccsc1CNC(=O)C1(C)CCCN1CC(C)C (stereo not drawn) was read as Neddylation inh -5, ARFGAP1 inhibitor -14, Cardio protect 1 and ASAP1 inh -4.
Screening COc1cc(F)ccc1Oc1cccc2c1S(=O)(=O)N(C1CC1)C[C@@H](COCc1ccccc1)O2 returned ARFGAP1 inhibitor -12 and ASAP1 inh -4.
COc1ccc(/C=N/NC(=O)c2ccccc2OC)cc1COc1ccccc1[N+](=O)[O-] was read as Neddylation inh 0, ARFGAP1 inhibitor 3, Cardio protect 33 and ASAP1 inh 6.
O=C(N/N=C\c1ccccn1)c1cccc(C(=O)N/N=C\c2ccccn2)n1 was read as Neddylation inh 4, ARFGAP1 inhibitor 13, Cardio protect 54* and ASAP1 inh -3.
`O=C(C(=O)N1CCC(CNC(=O)C2COc3ccccc3O2)CC1)c1cc2ccccc2o1` (stereo not drawn) gave ARFGAP1 inhibitor 9 and ASAP1 inh 0.
CN(C)C(=O)CSc1nc2ccccc2c(=O)[nH]1 was read as Neddylation inh 0, ARFGAP1 inhibitor 9, Cardio protect 81* and ASAP1 inh 5.

Source: PubChem (several laboratories)
